Experiments:
[1] = biological target: Human immunodeficiency virus type 1 reverse transcriptase (Human immunodeficiency virus 1) (UniProt Q72547); test: Compound ability to inhibit the production of HIV reverse transcriptase (RT) in culture supernatant of CEM-CL13 on at 7 days at a concentration 1 uM; assay type: functional
Summary of the method: (§1)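 CEM-C113 cells in RPMI 1640 with 5% heat-inactivated FCS and polybrene (2 µg/mL) were plated at 1×10^5 cells/mL with compound in PBS, in triplicate, and infected with HIV-1 LAV-Bru. From day 7, every 3–4 days, fresh medium with or without drug was added and 50 µL supernatant was taken for RT microassay. The RT microassay used poly(rA)-oligo(dT) and (methyl-³H)dTTP for 1 h at 37 °C, with TCA precipitation, read as cpm/50 µL.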

[2] = biological target: Human immunodeficiency virus type 1 reverse transcriptase (Human immunodeficiency virus 1) (UniProt Q72547); test: Compound ability to inhibit the production of HIV reverse transcriptase (RT) in culture supernatant of monocytic U937 on at 14 days at a concentration 0.2 uM; assay type: functional
Summary of the method: (§2)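 HIV-1-infected monocytic U937 cultures were kept up to 14 days with compound. Supernatant RT activity was measured as for CEM-C113, as [³H] cpm/50 µL. % inhibition = 100 − 100 × (cpm of treated samples / cpm of control virus).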

[3] = biological target: Human immunodeficiency virus type 1 reverse transcriptase (Human immunodeficiency virus 1) (UniProt Q72547); test: Compound ability to inhibit the production of HIV reverse transcriptase (RT) in culture supernatant of CEM-CL13 on at 26 days at a concentration 1 uM; assay type: functional; summary of the method: as §1
[4] = biological target: Human immunodeficiency virus type 1 reverse transcriptase (Human immunodeficiency virus 1) (UniProt Q72547); test: Compound ability to inhibit the production of HIV reverse transcriptase (RT) in culture supernatant of monocytic U937 on at 11 days at a concentration 0.2 uM; assay type: functional; summary of the method: as §2
[5] = biological target: Human immunodeficiency virus type 1 reverse transcriptase (Human immunodeficiency virus 1) (UniProt Q72547); test: Compound ability to inhibit the production of HIV reverse transcriptase (RT) in culture supernatant of monocytic U937 on at 7 days at a concentration 0.2 uM; assay type: functional
Summary of the method: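 HIV-1 LAV-Bru-infected U937 cultures run in complete RPMI 1640 (5% FCS, polybrene 2 µg/mL) at 37 °C with compound in triplicate. Culture supernatant (50 µL) sampled from day 7 for RT microassay: poly(rA)-oligo(dT), (methyl-3H)dTTP, Mg2+, pH 7.8, 1 h at 37 °C, TCA precipitation onto filters. Read as cpm/50 µL; % inhibition = 100 − 100 × treated/virus-control cpm.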

[6] = biological target: Human immunodeficiency virus type 1 reverse transcriptase (Human immunodeficiency virus 1) (UniProt Q72547); test: Compound ability to inhibit the production of HIV reverse transcriptase (RT) in culture supernatant of CEM-CL13 on at 15 days at a concentration 5 uM; assay type: functional; summary of the method: as §1
[7] = biological target: Human immunodeficiency virus type 1 reverse transcriptase (Human immunodeficiency virus 1) (UniProt Q72547); test: Compound ability to inhibit the production of HIV reverse transcriptase (RT) in culture supernatant of monocytic U937 on at 7 days at a concentration 5 uM; assay type: functional; summary of the method: as §2
[8] = biological target: Human immunodeficiency virus type 1 reverse transcriptase (Human immunodeficiency virus 1) (UniProt Q72547); settings: at 25 µM
[9] = biological target: Human immunodeficiency virus type 1 reverse transcriptase (Human immunodeficiency virus 1) (UniProt Q72547); test: Percent inhibition measured as the production of HIV reverse transcriptase (RT) in culture supernatant of monocytic U937 on at 14 days at a concentration 5 uM; assay type: functional
Summary of the method: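 U937 cells in RPMI 1640 with 5% heat-inactivated FCS, penicillin, streptomycin and polybrene (2 μg/mL), 37 °C, 5% CO2. Infected with HIV-1 LAV-Bru; compounds diluted in PBS. 50 μL supernatant aliquots were assayed for RT: 1 h, 37 °C, pH 7.8, Mg2+, poly(rA)-oligo(dT), [3H]dTTP, TCA-pyrophosphate stop, filter counting. % inhibition = 100 − 100 × (treated cpm / virus-control cpm).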

[10] = biological target: Human immunodeficiency virus type 1 reverse transcriptase (Human immunodeficiency virus 1) (UniProt Q72547); test: Compound ability to inhibit the production of HIV reverse transcriptase (RT) in culture supernatant of CEM-CL13 on at 26 days at a concentration 5 uM; assay type: functional; summary of the method: as §1
[11] = biological target: Human immunodeficiency virus type 1 reverse transcriptase (Human immunodeficiency virus 1) (UniProt Q72547); test: Compounds were evaluated for anti-RT activity by MTT dose and %protection was reported at 7 days of culture
Summary of the method: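 HIV-1 was preincubated with compound at 25 µM for 60 min at 37 °C, pelleted, and added to CEM-C113 cells (1×10^5 cells/mL) for 60 min at 37 °C. Medium was then replaced without compound. At days 7 and 9, viability was read by MTT assay on 100 µL of cell suspension.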

| Structure (SMILES) | Activity (c.p.m. 50ul-1) [1] | Activity (c.p.m. 50ul-1) [2] | Activity (c.p.m. 50ul-1) [3] | Activity (c.p.m. 50ul-1) [4] | Activity (c.p.m. 50ul-1) [5] | Activity (c.p.m. 50ul-1) [6] | Activity (c.p.m. 50ul-1) [7] | inhibition [8] [%] | inhibition [9] [%] | Activity (c.p.m. 50ul-1) [10] | Protection [11] [%] |
| --- | --- | --- | --- | --- | --- | --- | --- | --- | --- | --- | --- |
| CCCCCCCCCCCCCCCCOP(=O)(OCCO[C@H]1O[C@H](CO)[C@@H](O)[C@H](O)[C@@H]1O)OCC1OC(n2cc(C)c(=O)[nH]c2=O)CC1N=[N+]=[N-] (stereo partly specified) | 6000 | 30000 | 64000 | 131000 | 343000 |  |  |  |  |  |  |
| CCCCCCCCCCCCCCCCOP(=O)(OC[C@H]1OC(O)[C@@H](O)[C@@H](O)[C@@H]1O)OC[C@H]1OC(n2cc(C)c(=O)[nH]c2=O)C[C@@H]1N=[N+]=[N-] (stereo partly specified) | 2000 | 27000 | 20000 | 227000 | 251000 |  |  |  |  |  |  |
| Cc1cn([C@H]2C[C@H](N=[N+]=[N-])[C@@H](CO)O2)c(=O)[nH]c1=O [ZIDOVUDINE] | 100 | 60000 | 12000 | 152000 | 23000 | 500 | 35000 | 96 | 0 | 1300 |  |
| CCCCCCCCCCCCCCCCOP(=O)(OC[C@H]1OC(O)[C@H](O)[C@@H](O)[C@@H]1O)OC[C@H]1OC(n2cc(C)c(=O)[nH]c2=O)C[C@@H]1N=[N+]=[N-] (stereo partly specified) | 2600 | 16000 | 72000 | 178000 | 237000 |  |  |  |  |  |  |
| Cc1cn([C@H]2C[C@H](N=[N+]=[N-])[C@@H](COP(=O)(O)OC[C@H]3OC(O)[C@H](O)[C@@H](O)[C@@H]3O)O2)c(=O)[nH]c1=O (stereo partly specified) |  |  |  |  |  | 400 | 142000 | 73 | 0 | 6000 | 36 |
| Cc1cn([C@H]2C[C@H](N=[N+]=[N-])[C@@H](COP(=O)(O)OCCO[C@H]3O[C@H](CO)[C@@H](O)[C@H](O)[C@@H]3O)O2)c(=O)[nH]c1=O |  |  |  |  |  | 852 | 200000 | 77 | 0 | 42000 |  |
| Cc1cn([C@H]2C[C@H](N=[N+]=[N-])[C@@H](COP(=O)(O)OC[C@H]3OC(O)[C@@H](O)[C@@H](O)[C@@H]3O)O2)c(=O)[nH]c1=O (stereo partly specified) |  |  |  |  |  | 1300 | 133000 | 86 | 0 | 103000 |  |

From ChEMBL document CHEMBL1125259, “Lipophilic glycosyl phosphotriester derivatives of AZT: synthesis, NMR transmembrane transport study, and antiviral activity” (1991)
